This note sets out measurements from ChEMBL document CHEMBL1126207, “Base-catalyzed isomerization of retinoic acid. Synthesis and differentiation-inducing activities of 14-alkylated all-trans-, 13-cis-, and 20,14-retro-retinoic acids” (1992).

Structures are written as SMILES. Activity calls are given as the source filed them. The calls are words filed in the database; no cut-off is given here. Where only a bound is given, the exact number is not on record here.

The first assay relates to HL-60. The assay is described as follows: Concentration required for 50% inhibition of differentiation-inducing activity against human promyelocytic leukemia cell line HL-60. It is filed as functional. The settings on record: read-out: ED50 (the source's name). The method, boiled down: (§1)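 HL-60 cells kept in suspension in RPMI1640 with 5% FCS plus penicillin G/streptomycin, 37 °C, 5% CO2. Seeded near 8 × 10^4 cells/mL, compound added from 0.2 mM ethanol stock (final ethanol below 0.5%), 4-day incubation. Differentiation by NBT reduction (20 min, 37 °C, 0.2% NBT with TPA), formazan-positive cells counted on ≥200 cells; ED50 taken from NBT data; retinoic acid run concurrently.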
In the case of `C=C(/C=C/C=C(C)/C=C/C1=C(C)CCCC1(C)C)C(C)(C)C(=O)O`, the EC50 was over 1000 nM. Same read-out and setting: the figure for `CC1=C(/C=C/C(C)=C/C=C/C(C)=C\C(=O)O)C(C)(C)CCC1` [ISOTRETINOIN] is 5.9 nM; for `C=C(/C=C/C=C(C)/C=C/C1=C(C)CCCC1(C)C)C(C)C(=O)O` (stereo not given) it is 55.1 nM; for `CC1=C(/C=C/C(C)=C/C=C/C(C)=C(\C)C(=O)O)C(C)(C)CCC1` it is 13 nM. Still for that read-out and setting: the figure for `CC1=C(/C=C/C(C)=C/C=C/C(C)=C(/C)C(=O)O)C(C)(C)CCC1` is 63 nM; for `CC\C(C(=O)O)=C(C)/C=C/C=C(C)/C=C/C1=C(C)CCCC1(C)C` it is 680 nM; for `CC1=C(/C=C/C(C)=C/C=C/C(C)=C/C(=O)O)C(C)(C)CCC1` [TRETINOIN] it is 2.4 nM. As to `C=C(/C=C/C=C(C)/C=C/C1=C(C)CCCC1(C)C)CC(=O)O`, the EC50 amounted to 52 nM.

In the next assay the test system is HL-60. Put plainly: Concentration required for 50% inhibition of differentiation-inducing activity against human promyelocytic leukemia cell line HL-60; IA is inactive. It is filed as functional, cell-based.
Conditions: not given
An outline of the steps: as §1
On to `CC1=C(/C=C/C(C)=C/C=C/C(C)=C(\C(=O)O)C(C)C)C(C)(C)CCC1`, for which the ED50 entry is “inactive”.

As for `CC1=C(/C=C/C(C)=C/C=C/C(C)=C(/C(=O)O)C(C)C)C(C)(C)CCC1`, the ED50 result is “inactive”.
